One molecule from ChEMBL document CHEMBL3853298, “Total synthesis and in vitro bioevaluation of clavaminols A, C, H & deacetyl clavaminol H as potential chemotherapeutic and antibiofilm agents” (Eur J Med Chem, 2016) can be followed below.

Molecules are shown by their SMILES. In brackets after ≈: the same amount, converted by molar mass. Activity calls are given as the source filed them.

For test [1], the system named is Micrococcus luteus. As to the kind of experiment: Bactericidal activity against Micrococcus luteus MTCC 2470 after 24 hrs. It counts as functional. The note with it: MTCC 2470, 24 h. Put shortly:
(§1)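 Broth macrodilution in Mueller Hinton broth, compound serially diluted from 150 down to 0. Overnight bacterial culture added to a final 1.5 × 10^8 CFU/mL (0.5 McFarland), 24 h at 37 °C. Suspension then subcultured onto Mueller Hinton agar for 24 h at 37 °C. MBC is the lowest concentration killing the strain. Duplicates.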

For test [2], the system named is Staphylococcus aureus. As to the kind of experiment: Antibacterial activity against Staphylococcus aureus MTCC 96 after 24 hrs by well diffusion method. It counts as functional. The note with it: MTCC 96, 24 h. Put shortly:
(§2)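 Bacteria spread (0.1 mL suspension) on Mueller-Hinton agar; 6.0 mm wells loaded with compound over a 250 to 0.48 per-well dose range, methanol as negative control. Incubated 24 h at 37 °C. MIC taken as the lowest concentration still giving an inhibition zone. Duplicates, mean reported.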
(A growth-free zone around the sample is the usual read-out of agar diffusion tests.)

The subject of test [3] is Bacillus subtilis. The test can be described thus: Bactericidal activity against Bacillus subtilis MTCC 121 after 24 hrs. It counts as functional. As to conditions: MTCC 121, 24 h. Put shortly: as §1
Test [4] concerns Escherichia coli. As to the kind of experiment: Antibiofilm activity against Escherichia coli MTCC 739 incubated for 24 hrs under static condition by crystal violet staining-based assay. It counts as functional. A digest of the protocol: (§3)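 Strains grown overnight in tryptone soy broth with 0.5% glucose. Compound (250 to 0) mixed with inoculum at 5 × 10^5 CFU/mL in polystyrene microtiter plates. Non-adherent cells washed off with PBS; wells stained with 0.1% crystal violet, dye solubilised in 95% ethanol, absorbance read at 540 nm. IC50 for 50% biofilm inhibition taken from dose-response curves. Triplicates, mean ± S.D.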

The test system of test [5] is Micrococcus luteus. As to the kind of experiment: Induction of intracellular ROS accumulation in Micrococcus luteus MTCC 2470 sessile biofilm cells at 0.5 to 4 ug/ml after 24 hrs by DCFH-DA staining-based assay. It counts as functional, cell-based. Put shortly: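 Intracellular ROS was measured in M. luteus MTCC 2470 biofilms grown in 24-well plates. Mature biofilms were treated and incubated 24 h at 30 °C together with […] DCFH-DA. Well contents were centrifuged at 5000 × g for 10 min. Fluorescence (ex 485/em 535 nm) was read separately for supernatant and for sessile cells resuspended in PBS. Triplicate, mean ± S.D.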

The subject of test [6] is Micrococcus luteus. The test can be described thus: Antibacterial activity against Micrococcus luteus MTCC 2470 after 24 hrs by well diffusion method. It counts as functional. As to conditions: MTCC 2470, 24 h. Put shortly: as §2
Test [7] relates to Staphylococcus aureus. The test can be described thus: Antibiofilm activity against Staphylococcus aureus MLS16 MTCC 2940 incubated for 24 hrs under static condition by crystal violet staining-based assay. It counts as functional. A digest of the protocol: as §3
The test system of test [8] is Raoultella planticola. As to the kind of experiment: Bactericidal activity against Klebsiella planticola MTCC 530 after 24 hrs. It counts as functional. As to conditions: MTCC 530, 24 h. A digest of the protocol: as §1
Test [9] concerns Micrococcus luteus. The test can be described thus: Antibiofilm activity against Micrococcus luteus MTCC 2470 incubated for 24 hrs under static condition by crystal violet staining-based assay. It counts as functional. Put shortly: as §3
Test [10] deals with Bacillus subtilis. As to the kind of experiment: Antibiofilm activity against Bacillus subtilis MTCC 121 incubated for 24 hrs under static condition by crystal violet staining-based assay. It counts as functional. Put shortly: as §3
Test [11] has as its system Bacillus subtilis. The test can be described thus: Antibacterial activity against Bacillus subtilis MTCC 121 after 24 hrs by well diffusion method. It counts as functional. As to conditions: MTCC 121, 24 h. A digest of the protocol: as §2
Test [12] has as its system Pseudomonas aeruginosa. The test can be described thus: Antibacterial activity against Pseudomonas aeruginosa MTCC 2453 after 24 hrs by well diffusion method. It counts as functional. As to conditions: MTCC 2453, 24 h. A digest of the protocol:
as §2

Test [13] deals with Pseudomonas aeruginosa. As to the kind of experiment: Bactericidal activity against Pseudomonas aeruginosa MTCC 2453 after 24 hrs. It counts as functional. As to conditions: MTCC 2453, 24 h. Put shortly: as §1
The subject of test [14] is Staphylococcus aureus. The test can be described thus: Antibacterial activity against Staphylococcus aureus MLS16 MTCC 2940 after 24 hrs by well diffusion method. It counts as functional. As to conditions: MLS16 MTCC 2940, 24 h. Put shortly:
as §2

In test [15] the test system is Raoultella planticola. The test can be described thus: Antibacterial activity against Klebsiella planticola MTCC 530 after 24 hrs by well diffusion method. It counts as functional. As to conditions: MTCC 530, 24 h. Put shortly:
as §2

The subject of test [16] is Staphylococcus aureus. The test can be described thus: Antibiofilm activity against Staphylococcus aureus MTCC 96 incubated for 24 hrs under static condition by crystal violet staining-based assay. It counts as functional. Put shortly: as §3
The test system of test [17] is Pseudomonas aeruginosa. The test can be described thus: Antibiofilm activity against Pseudomonas aeruginosa MTCC 2453 incubated for 24 hrs under static condition by crystal violet staining-based assay. It counts as functional. Put shortly:
as §3

Test [18] has as its system Staphylococcus aureus. The test can be described thus: Bactericidal activity against Staphylococcus aureus MTCC 96 after 24 hrs. It counts as functional. As to conditions: MTCC 96, 24 h. Put shortly: as §1
The test system of test [19] is Escherichia coli. The test can be described thus: Bactericidal activity against Escherichia coli MTCC 739 after 24 hrs. It counts as functional. As to conditions: MTCC 739, 24 h. Put shortly:
as §1

The subject of test [20] is Raoultella planticola. As to the kind of experiment: Antibiofilm activity against Klebsiella planticola MTCC 530 incubated for 24 hrs under static condition by crystal violet staining-based assay. It counts as functional. A digest of the protocol: as §3
The subject of test [21] is Staphylococcus aureus. The test can be described thus: Bactericidal activity against Staphylococcus aureus MLS16 MTCC 2940 after 24 hrs. It counts as functional. As to conditions: MLS16 MTCC 2940, 24 h. A digest of the protocol: as §1
In test [22] the test system is Escherichia coli. As to the kind of experiment: Antibacterial activity against Escherichia coli MTCC 739 after 24 hrs by well diffusion method. It counts as functional. The note with it: MTCC 739, 24 h. Put shortly: as §2

Regarding `O=C(O)c1cn(C2CC2)c2cc(N3CCNCC3)c(F)cc2c1=O` [CIPROFLOXACIN], the MBC – broadly, the smallest concentration meeting the test's criterion for killing – with Micrococcus luteus [1] was 1.9 µg/mL (≈ 5.73 µM); in the test with Bacillus subtilis [3], 1.9 µg/mL (≈ 5.73 µM); against Raoultella planticola [8], 0.9 µg/mL (≈ 2.72 µM); against Pseudomonas aeruginosa [13] it was 1.9 µg/mL (≈ 5.73 µM); in the test on Staphylococcus aureus [18], 0.9 µg/mL (≈ 2.72 µM); against Escherichia coli [19], 0.9 µg/mL (≈ 2.72 µM). In the test with Staphylococcus aureus [21], this molecule registered a minimal bactericidal concentration (MBC) of 0.9 µg/mL (≈ 2.72 µM). The MIC against Staphylococcus aureus [2], in the test with Micrococcus luteus [6], against Bacillus subtilis [11], in the test on Pseudomonas aeruginosa [12], in the test on Staphylococcus aureus [14] and with Raoultella planticola [15] was 0.9 µg/mL (≈ 2.72 µM) in each case. Inhibition of growth against Escherichia coli [22] (MIC) required 0.9 µg/mL (≈ 2.72 µM). The INH in the test on Escherichia coli [4] is 0.8 µg/mL; with Pseudomonas aeruginosa [17] it was 0.7 µg/mL. Further, the result with Micrococcus luteus [5] was Active. Moreover, the half-inhibitory concentration (IC50) (as a rule, the concentration at which inhibition is half-maximal) with Staphylococcus aureus [7] came out at 0.4 µg/mL (≈ 1.21 µM); in the test with Micrococcus luteus [9], 0.5 µg/mL (≈ 1.51 µM); in the test on Bacillus subtilis [10], 0.7 µg/mL (≈ 2.11 µM); with Staphylococcus aureus [16], 0.6 µg/mL (≈ 1.81 µM); with Raoultella planticola [20] it was 0.6 µg/mL (≈ 1.81 µM).
